# According to ChEMBL document CHEMBL1828512, “Potent, metabolically stable benzopyrimido-pyrrolo-oxazine-dione (BPO) CFTR inhibitors for polycystic kidney disease” (J Med Chem, 2011):
# What was measured:
# [1] = molecular target: Cystic fibrosis transmembrane conductance regulator (Homo sapiens, UniProt P13569); assay: Inhibition of human wild-type CFTR expressed in FRT cells coexpressing YFP-H148Q assessed as inhibition of cAMP agonist-induced iodide influx after 45 mins by fluorescence plate-reader analysis; format: functional, cell-based
# Kidney = assay: Inhibition of 8-Br-cAMP-induced renal cystogenesis in mouse embryonic kidney organ culture model after 5 days by inverted microscopic analysis; format: functional, tissue-based; details: 120 h
# [2] = Metabolic stability of the compound in rat liver microsomes assessed as disappearance of compound after 30 mins by LC/MS analysis in presence of NADPH; format: ADME, Microsome; details: read-out: Drug metabolism
# Method in brief: (§1)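 Compound at 5 µM was incubated with rat liver microsomes (1 mg protein/mL) in 100 mM potassium phosphate at 37 °C, with 0 or 1 mM NADPH. Samples were chilled, extracted with ethyl acetate, dried and taken up in mobile phase. Analysis was reverse-phase C18 LC/MS on a 5–95% acetonitrile gradient with negative ion detection.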
# [3] = Solubility of the compound in aqueous phosphate buffer at pH 7.4; format: physicochemical
# Method in brief: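 Solubility was measured in aqueous phosphate buffer at pH 7.4.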
# Liver microsomes = assay: Metabolic stability of the compound in rat liver microsomes assessed as disappearance of compound after 30 mins by LC/MS analysis in absence of NADPH; format: ADME, Microsome; details: 0.5 h; method in brief: as §1
# [4] = Solubility of the compound in albumin free saline; format: physicochemical; details: buffer
# Chain of Cystic fibrosis transmembrane conductance regulator (P13569 whole entry): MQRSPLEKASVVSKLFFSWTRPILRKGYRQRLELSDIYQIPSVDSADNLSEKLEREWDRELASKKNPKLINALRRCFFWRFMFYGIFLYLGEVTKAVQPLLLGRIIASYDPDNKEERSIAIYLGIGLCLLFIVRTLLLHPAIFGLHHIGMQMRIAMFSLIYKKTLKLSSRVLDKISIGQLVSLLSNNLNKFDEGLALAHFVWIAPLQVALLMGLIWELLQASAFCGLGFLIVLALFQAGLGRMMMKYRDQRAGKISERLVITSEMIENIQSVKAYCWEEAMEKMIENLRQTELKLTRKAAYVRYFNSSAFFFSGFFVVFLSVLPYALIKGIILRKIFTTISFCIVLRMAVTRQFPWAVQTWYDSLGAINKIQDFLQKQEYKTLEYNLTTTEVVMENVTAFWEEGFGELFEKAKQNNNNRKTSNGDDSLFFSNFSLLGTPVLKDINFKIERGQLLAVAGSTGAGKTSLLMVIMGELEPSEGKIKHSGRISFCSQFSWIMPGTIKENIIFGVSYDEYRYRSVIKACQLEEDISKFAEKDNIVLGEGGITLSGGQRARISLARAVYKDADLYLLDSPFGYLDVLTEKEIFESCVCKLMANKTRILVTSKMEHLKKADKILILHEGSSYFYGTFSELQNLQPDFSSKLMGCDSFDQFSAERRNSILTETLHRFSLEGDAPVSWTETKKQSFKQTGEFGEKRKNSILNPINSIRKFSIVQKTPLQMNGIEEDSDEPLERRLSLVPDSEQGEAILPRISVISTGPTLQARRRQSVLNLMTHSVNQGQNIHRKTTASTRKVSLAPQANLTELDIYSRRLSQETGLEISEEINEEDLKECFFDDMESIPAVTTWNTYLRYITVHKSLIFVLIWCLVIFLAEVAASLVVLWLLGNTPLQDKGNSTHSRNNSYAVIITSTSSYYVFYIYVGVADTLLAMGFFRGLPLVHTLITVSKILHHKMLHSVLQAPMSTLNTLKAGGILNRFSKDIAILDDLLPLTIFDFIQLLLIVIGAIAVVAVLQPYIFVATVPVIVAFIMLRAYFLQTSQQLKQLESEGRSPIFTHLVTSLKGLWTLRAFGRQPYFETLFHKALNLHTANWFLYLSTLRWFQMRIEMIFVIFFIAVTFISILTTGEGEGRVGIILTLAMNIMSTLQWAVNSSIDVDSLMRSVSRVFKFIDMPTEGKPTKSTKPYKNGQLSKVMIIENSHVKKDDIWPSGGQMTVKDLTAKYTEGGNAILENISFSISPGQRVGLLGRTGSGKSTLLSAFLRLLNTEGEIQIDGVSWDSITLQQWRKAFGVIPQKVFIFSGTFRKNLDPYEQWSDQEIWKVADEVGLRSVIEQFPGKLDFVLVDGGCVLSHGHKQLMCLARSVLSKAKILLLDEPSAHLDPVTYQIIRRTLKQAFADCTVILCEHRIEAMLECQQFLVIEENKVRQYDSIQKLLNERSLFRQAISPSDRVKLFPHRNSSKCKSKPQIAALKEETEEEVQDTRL
SMILES,IC50 [1],further results
CC(=O)N1c2ccccc2-n2c(-c3ccccc3)c3c(=O)n(C)c(=O)n(C)c3c2C1c1ccc(C)o1 (configuration not stated),Not Active,–
Cn1c(=O)c2c(-c3ccccc3)n3c(c2n(C)c1=O)C(c1ccc(Br)o1)Oc1ccc(C(=O)O)cc1-3 (configuration not stated),–,IC50 (Kidney): 100 nM; metabolised at 0.5 h [2]: < 5%; solubility [3]: 17 µM
Cc1ccc(C2c3c4c(c(-c5ccccc5)n3-c3ccccc3N2C(=O)CCl)c(=O)n(C)c(=O)n4C)o1 (configuration not stated),Not Active,–
Cn1c(=O)c2c(-c3ccccc3)n3c(c2n(C)c1=O)C(c1ccc(-c2ccccc2)o1)Nc1ccccc1-3 (configuration not stated),Not Active,–
Cn1c(=O)c2c(-c3ccccc3)n3c(c2n(C)c1=O)C(c1ccc(CO)o1)Nc1ccccc1-3 (configuration not stated),Not Active,–
Cc1ccc(C2c3c4c(c(-c5ccccc5)n3-c3ccccc3N2S(C)(=O)=O)c(=O)n(C)c(=O)n4C)o1 (configuration not stated),Not Active,–
Cc1ccc(C2Nc3ccccc3-n3c(-c4ccccc4)c4c(=O)n(C)c(=O)n(C)c4c32)o1 (configuration not stated),–,Stability (Liver microsomes): Stable; metabolised at 0.5 h [2]: 60%; solubility [4]: < 2 µM
Cn1c(=O)c2c(-c3ccccc3)n3c(c2n(C)c1=O)C(c1cc2ccccc2o1)Nc1ccccc1-3 (configuration not stated),Not Active,–
